Laboratory results taken from ChEMBL document CHEMBL5303300, “EUbOPEN Chemogenomics Library - Multiplex” (2023).
Several values for one entry are separate records, joined by “and”; a condition that tells them apart may be missing. Equal values may be shown once.

Tested on: Fibroblast
Assay: Multiplex assay against human fibroblast
Format: toxicity, cell-based
Details: number of replicates 2
Summary of the method: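 Per cents of healthy-nucleus cells form the tubulin, mitochondrial-mass and membrane-permeability phenotype values. Live cells were stained at seeding with Hoechst33342, BioTracker Green Microtubule Cytoskeleton Dye, MitoTracker Red and Annexin V Alexa Fluor 680. After compound addition they were imaged on a CQ1 microscope at 37°C and 5% CO2, and CellPathfinder machine-learning gating split them into Hoechst high-intensity objects or normal cells, normal cells into healthy, pyknosed or fragmented nuclei, and pyknosed cells into mitotic or apoptotic.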

[1] = 12 h, 1 µM, compound concentration 1 uM
[2] = 12 h, 10 µM, compound concentration 10 uM
[3] = 24 h, 1 µM, compound concentration 1 uM
[4] = 24 h, 10 µM, compound concentration 10 uM
[5] = 48 h, 1 µM, compound concentration 1 uM
[6] = 48 h, 10 µM, compound concentration 10 uM

SMILES: CS(=O)(=O)c1ccc(C(=O)Nc2cccc(COc3ccc(Br)cc3CN3CC[C@@H](O)C3)c2)c(Cl)c1.O=CO
- Population Apoptotic (%) [1]: 41% and 38%
- Population Fragmented Nuclei (%) [1]: 8%
- Population Healthy Nuclei (%) [1]: 61% and 73%
- Population Hoechst High Intensity Objects (%) [1]: 0%
- Population Mitotic Cells (%) [1]: 58% and 61%
- Population Normal (%) [1]: 100%
- Population Pyknosed Nuclei (%) [1]: 18%
- Total Cell Count [1]: 146 and 167
- Population Apoptotic (%) [2]: 50% and 40%
- Population Fragmented Nuclei (%) [2]: 18% and 16%
- Population Healthy Nuclei (%) [2]: 55% and 61%
- Population Hoechst High Intensity Objects (%) [2]: 0%
- Population Mitotic Cells (%) [2]: 49% and 59%
- Population Normal (%) [2]: 100%
- Population Pyknosed Nuclei (%) [2]: 25% and 22%
- Total Cell Count [2]: 224 and 280
- Population Apoptotic (%) [3]: 60% and 46%
- Population Fragmented Nuclei (%) [3]: 14% and 15%
- Population Healthy Nuclei (%) [3]: 63% and 67%
- Population Hoechst High Intensity Objects (%) [3]: 0%
- Population Mitotic Cells (%) [3]: 40% and 53%
- Population Normal (%) [3]: 100%
- Population Pyknosed Nuclei (%) [3]: 22% and 17%
- Total Cell Count [3]: 156 and 186
- Population Apoptotic (%) [4]: 72% and 79%
- Population Fragmented Nuclei (%) [4]: 28% and 23%
- Population Healthy Nuclei (%) [4]: 52% and 63%
- Population Hoechst High Intensity Objects (%) [4]: 1% and 0%
- Population Mitotic Cells (%) [4]: 27% and 20%
- Population Pyknosed Nuclei (%) [4]: 18% and 13%
- Total Cell Count [4]: 262 and 331
- Population Apoptotic (%) [5]: 71% and 57%
- Population Fragmented Nuclei (%) [5]: 18% and 16%
- Population Healthy Nuclei (%) [5]: 62% and 67%
- Population Hoechst High Intensity Objects (%) [5]: 0%
- Population Mitotic Cells (%) [5]: 28% and 42%
- Population Normal (%) [5]: 100%
- Population Pyknosed Nuclei (%) [5]: 18% and 15%
- Total Cell Count [5]: 154 and 164
- Population Apoptotic (%) [6]: 84% and 82%
- Population Fragmented Nuclei (%) [6]: 32% and 30%
- Population Healthy Nuclei (%) [6]: 56% and 58%
- Population Hoechst High Intensity Objects (%) [6]: 1% and 0%
- Population Mitotic Cells (%) [6]: 15% and 17%
- Population Normal (%) [6]: 100%
- Population Pyknosed Nuclei (%) [6]: 10%
- Total Cell Count [6]: 300 and 395

SMILES: CS(=O)(=O)c1ccc(C(=O)Nc2cc(F)cc(COc3ccc(Br)cc3CN3CC[C@H](O)C3)c2)c(Cl)c1.O=CO
- Population Apoptotic (%) [1]: 47% and 46%
- Population Healthy Nuclei (%) [1]: 54% and 67%
- Population Mitotic Cells (%) [1]: 52% and 53%
- Population Pyknosed Nuclei (%) [1]: 32% and 19%
- Total Cell Count [1]: 177 and 249
- Population Apoptotic (%) [2]: 54% and 58%
- Population Fragmented Nuclei (%) [2]: 16% and 19%
- Population Healthy Nuclei (%) [2]: 51% and 54%
- Population Mitotic Cells (%) [2]: 45% and 41%
- Population Pyknosed Nuclei (%) [2]: 31% and 26%
- Total Cell Count [2]: 197 and 232
- Population Apoptotic (%) [3]: 56% and 57%
- Population Fragmented Nuclei (%) [3]: 17% and 22%
- Population Healthy Nuclei (%) [3]: 55% and 57%
- Population Mitotic Cells (%) [3]: 43% and 42%
- Population Pyknosed Nuclei (%) [3]: 26% and 20%
- Total Cell Count [3]: 195 and 268
- Population Fragmented Nuclei (%) [4]: 18%
- Population Healthy Nuclei (%) [4]: 57% and 54%
- Population Mitotic Cells (%) [4]: 9% and 16%
- Population Pyknosed Nuclei (%) [4]: 23% and 22%
- Total Cell Count [4]: 187 and 243
- Population Apoptotic (%) [5]: 76%
- Population Fragmented Nuclei (%) [5]: 21%
- Population Healthy Nuclei (%) [5]: 57% and 61%
- Population Mitotic Cells (%) [5]: 21% and 23%
- Population Pyknosed Nuclei (%) [5]: 20% and 14%
- Total Cell Count [5]: 201 and 289
- Population Apoptotic (%) [6]: 97%
- Population Fragmented Nuclei (%) [6]: 17% and 19%
- Population Healthy Nuclei (%) [6]: 54%
- Population Mitotic Cells (%) [6]: 2% and 7%
- Population Pyknosed Nuclei (%) [6]: 28% and 25%
- Total Cell Count [6]: 144 and 211

SMILES: CS(=O)(=O)c1ccc(C(=O)Nc2cccc(COc3ccc(Br)cc3CN[C@H]3CCC[C@@H]3O)c2)c(Cl)c1.O=CO
- Population Apoptotic (%) [1]: 24% and 46%
- Population Healthy Nuclei (%) [1]: 71% and 64%
- Population Hoechst High Intensity Objects (%) [1]: 0%
- Population Mitotic Cells (%) [1]: 75% and 53%
- Population Normal (%) [1]: 99% and 100%
- Population Pyknosed Nuclei (%) [1]: 20%
- Total Cell Count [1]: 223 and 167
- Population Apoptotic (%) [2]: 52% and 50%
- Population Healthy Nuclei (%) [2]: 43% and 57%
- Population Hoechst High Intensity Objects (%) [2]: 1% and 0%
- Population Mitotic Cells (%) [2]: 47% and 50%
- Population Normal (%) [2]: 98% and 99%
- Population Pyknosed Nuclei (%) [2]: 42%
- Total Cell Count [2]: 187 and 221
- Population Apoptotic (%) [3]: 44% and 73%
- Population Healthy Nuclei (%) [3]: 68% and 59%
- Population Hoechst High Intensity Objects (%) [3]: 0%
- Population Normal (%) [3]: 100%
- Total Cell Count [3]: 219 and 171
- Population Apoptotic (%) [4]: 62% and 72%
- Population Healthy Nuclei (%) [4]: 58% and 51%
- Population Hoechst High Intensity Objects (%) [4]: 0%
- Population Mitotic Cells (%) [4]: 37% and 27%
- Population Normal (%) [4]: 99% and 97%
- Population Pyknosed Nuclei (%) [4]: 32%
- Total Cell Count [4]: 202 and 182
- Population Apoptotic (%) [5]: 75% and 70%
- Population Healthy Nuclei (%) [5]: 70% and 68%
- Population Hoechst High Intensity Objects (%) [5]: 0%
- Population Mitotic Cells (%) [5]: 24% and 29%
- Population Normal (%) [5]: 99% and 100%
- Population Pyknosed Nuclei (%) [5]: 20%
- Total Cell Count [5]: 218 and 154
- Population Apoptotic (%) [6]: 87% and 86%
- Population Healthy Nuclei (%) [6]: 71% and 55%
- Population Hoechst High Intensity Objects (%) [6]: 0% and 1%
- Population Normal (%) [6]: 99% and 98%
- Population Pyknosed Nuclei (%) [6]: 20%
- Total Cell Count [6]: 197 and 190
